Published values of several laboratories.
Target: Platelet-derived growth factor receptor beta (PDGFRB, Homo sapiens, UniProt P09619)

NS(=O)(=O)c1cc(NC(=O)Cc2ccccc2)ccc1Oc1cccc(Cl)c1  remaining binding (cell-free assay, competition with immobilised ligand; 1 µM): 76%
O=C(CSc1nc2nccnc2c(=O)n1CCc1ccccc1)Nc1nccs1  inhibition (enzyme activity, inhibitor; 10 µM): 2%
Cn1cc(Cl)c2c(Oc3c(F)cc(Nc4cc(Cl)nc(N)n4)cc3F)ccnc21  remaining binding (cell-free assay, competition with immobilised ligand; 0.1 µM): 96%
COc1cc2ncnc(Nc3ccc(Oc4ccccc4)c(C)c3C)c2cc1OC  inhibition (enzyme activity, inhibitor; 1 µM): 6%
Cc1sc(C(=O)NC2COC2)cc1-n1cc(NC(=O)Nc2c(F)cccc2Cl)cn1  remaining activity (enzyme activity, inhibitor; 10 µM): 97.9%
O=C(Nc1cccnn1)N1CC(C/C=C/c2cncc(Oc3ccc(C(F)(F)F)cn3)n2)C1  remaining binding (cell-free assay, competition with immobilised ligand; 1 µM): 81%
Cc1ccc(Nc2nccc(N(C)c3ccc4c(C)n(C)nc4c3)n2)cc1S(N)(=O)=O  inhibition (enzyme activity, inhibitor; 10 µM): 97%
Cc1ccc(NC(=O)c2ccc(CN3CCN(C)CC3)cc2)cc1Nc1nccc(-c2cccnc2)n1  activity vs control (enzyme activity, inhibitor; 0.5 µM): 39.1%
Cc1ccc(C(=O)Nc2ccc(CN3CCN(C)CC3)c(C(F)(F)F)c2)cc1C#Cc1cnc2cccnn12  remaining activity (enzyme activity, inhibitor; 23.5 nM): 1.6%
CCCOc1ccc([C@H]2[C@H](C(=O)O)[C@@H](c3ccc4c(c3)OCO4)CN2CC(=O)Nc2c(CC)cccc2CC)cc1  remaining binding (cell-free assay, competition with immobilised ligand; 1 µM): 100%
CCCS(=O)(=O)Nc1ccc(F)c(C(=O)c2c[nH]c3ncc(-c4ccc(Cl)cc4)cc23)c1F  inhibition (enzyme activity, inhibitor; 1 µM): < 20%
CCN(CC)CCNC(=O)c1c(C)[nH]c(/C=C2\C(=O)Nc3ccc(F)cc32)c1C  remaining signal (cell-free assay; 0.5 µM): 17.6%
C=CC(=O)Nc1cc(Nc2nccc(Nc3cc(Cl)c(F)cc3C(C)(C)O)n2)c(OC)cc1N1CC[C@@H](N(C)C)C1  inhibition (enzyme activity, inhibitor; 1 µM): -2%
Cc1ccc(C(=O)NCc2ccsc2)cc1C#Cc1cn(C(C)C)c2ncnc(N)c12  activity vs control (enzyme activity, inhibitor; 1 µM): 20%
CCN(CC)c1ccc(C2=NNC(=O)CC2C)cc1[N+](=O)[O-] (centres unmarked)  remaining activity (enzyme activity, inhibitor; 10 µM): 6%
COc1cc(Cl)c(C(=O)N[C@@H](CN[C@H]2CC[C@@H](N)CC2)Cc2ccc(C#N)cc2)cc1-c1ccc(CN[C@H](C)c2ccc(C)cc2)o1  remaining activity (enzyme activity, inhibitor; 1 µM): 95%
O=[N+]([O-])c1cccc2[nH]c(CNc3nc(N4CCOCC4)nc4c3ncn4-c3ccsc3)nc12  binding vs control (binding, competition with immobilised ligand; 10 µM): 8.2%
Oc1cccc(-c2nc(N3CCOCC3)c3oc4ncccc4c3n2)c1  remaining signal (cell-free assay; 0.5 µM): 99.2%
CS(=O)(=O)N1CCCC(NC(=O)[C@H](CCC2CCCCC2)NC(=O)c2ccc(CNc3ncnc4c3nnn4-c3ccccc3)cc2)C1 (some centres unmarked)  remaining binding (cell-free assay, competition with immobilised ligand; 0.1 µM): 86%
CC(C)(O)[C@H]1CC[C@H](Nc2ccc3ncc(-c4cccc(C(F)(F)F)c4)n3n2)CC1  remaining activity (enzyme activity, inhibitor; 1 µM): 81%
O=c1cc(-c2cccc3c2Sc2ccccc2S3)oc(N2CCOCC2)c1  remaining activity (enzyme activity, inhibitor; 0.5 µM): 102%
COc1cccc(CNC(=O)c2nc3scc(COCc4ccc(C(=O)O)cc4)c3c(=O)[nH]2)c1  remaining binding (cell-free assay, competition with immobilised ligand; 1 µM): 99%
COc1cc2c(cc1OC)-c1[nH]nc(Nc3cccc(F)c3)c1C2  remaining signal (cell-free assay; 0.5 µM): 45.3%
Cc1[nH]c(/C=C2\C(=O)Nc3ccc(F)cc32)c(C)c1C(=O)N[C@H]1CCN(C(=O)N(C)C)C1  remaining activity (enzyme activity, inhibitor; 1 µM): 18%
Cc1ccc(NC(=O)c2ccc(C)c(C(F)(F)F)c2)cc1C#Cc1nn(C2CCC(O)CC2)c2ncnc(N)c12 (centres unmarked)  remaining signal (cell-free assay; 10 µM): 87%
O=C(Nc1cccnn1)N1CCC(=Cc2cccc(Oc3ccc(C(F)(F)F)cn3)c2)CC1  remaining binding (cell-free assay, competition with immobilised ligand; 1 µM): 97%
CNC(=O)c1cc(Oc2ccc(NC(=O)Nc3ccc(Cl)c(C(F)(F)F)c3)cc2)ccn1  remaining signal (cell-free assay; 0.5 µM): 12%
CC(C)(O)c1cncc(-c2nc3ccc(F)cc3n2C2CC2)c1  remaining binding (cell-free assay, competition with immobilised ligand; 1 µM): 100%
O=C1c2ccccc2-c2n[nH]c3cccc1c23  activity vs control (enzyme activity, inhibitor; 0.5 µM): 85.1%
